Experimental data from different studies.
Protocols differ between the studies behind these lines. pEC50, pIC50: −log10 of the molar value. Values after ≈ are worked out from the molar mass of the structure shown.

COc1ccc(-c2c(-c3ccccn3)nc3n2CCC3)cc1OC gave a pEC50 of 5.70 (Leishmania infantum; parasite growth; 5 days, intracellular, amastigote).
C/C(O)=C1\C(=O)C(CC(C)C)N(C(=O)CCCCCc2ccccc2)C1=O (centres unmarked) has an MIC of greater than 200 µg/mL (Stenotrophomonas maltophilia; microbial growth; ATCC13637).
For CC(C)CN(c1ccc(F)cc1)c1c(-c2ccccn2)nc2ccccn12, the pEC50 was 6.10 (Leishmania infantum; parasite growth; 5 days, intracellular, amastigote).
The MIC of C/C(O)=C1\C(=O)C(CC(C)C)N(C(=O)C=Cc2ccccc2)C1=O (centres unmarked) is reported as greater than 200 µg/mL (Stenotrophomonas maltophilia; microbial growth; ATCC13637).
O=C(N[C@@H](Cc1ccccc1)C(=O)c1cn(COCc2ccccc2)nn1)[C@H](Cc1ccccc1)NC(=O)N1CCOCC1 gave a pIC50 of less than 4.19 (Leishmania infantum; parasite growth; intracellular, amastigote).
With O=C(O)CN1C(=O)/C(=C/c2ccc(-c3ccc(N(c4ccccc4)c4ccccc4)cc3)c3ccccc23)NC1=S the MIC was greater than 1000 µg/mL (Streptococcus pyogenes; microbial growth, broth dilution; ATCC19615).
For c1ccc(-c2nc3n(c2-c2ccncc2)CCC3)nc1, the pEC50 was less than 4.20 (Leishmania infantum; parasite growth; 5 days, intracellular, amastigote).
The MIC of O=C1NC(=S)N/C1=C\c1ccc(-c2ccc(N(c3ccccc3)c3ccccc3)cc2)c2ccccc12 is reported as greater than 1000 µg/mL (Streptococcus pyogenes; microbial growth, broth dilution; ATCC19615).
With CN(c1ccc(F)cc1)c1c(-c2ccccn2)nc2ccccn12 the pEC50 was 6.00 (Leishmania infantum; parasite growth; 5 days, intracellular, amastigote).
CC(=O)C1=C(C)N2NC(c3ccccc3O)N(C(Cc3c[nH]c4ccccc34)C(=O)O)C2=NC1c1ccc(Cl)cc1 (centres unmarked) has an inhibition zone of 18 mm (Streptococcus pyogenes; microbial growth; ATCC19615; 10 µg/mL, 24 h).
For Fc1ccc(Nc2c(-c3ccccn3)nc3ccccn23)nc1, the pEC50 was less than 4.20 (Leishmania infantum; parasite growth; 5 days, intracellular, amastigote).
The MIC of O=C(O)CN1C(=O)/C(=C/c2ccc(-c3ccc(N(c4ccccc4)c4ccccc4)cc3)c3ccccc23)SC1=S is reported as 1000 µg/mL (≈ 1750 µM) (Streptococcus pyogenes; microbial growth, broth dilution; ATCC19615).
CC(C(=O)O)N1C2=NC(c3ccc(Cl)cc3)C3=C(OC(C)(C)OC3=O)N2NC1(C)c1ccccc1O (centres unmarked) gave an inhibition zone of 22 mm (Streptococcus pyogenes; microbial growth; ATCC19615; 15 µg/mL, 24 h).
For O=C(O)CN1C(=O)/C(=C/c2ccc(-c3ccc(N(c4ccccc4)c4ccccc4)cc3)cc2)SC1=S, the MBC was 500 µg/mL (≈ 957 µM) (Streptococcus pyogenes; microbial killing, broth dilution; ATCC19615).
CC(C(=O)O)N1c2nc(-c3ccc(Cl)cc3)c(C#N)c(=O)n2NC1(C)c1ccccc1O (centres unmarked) has an inhibition zone of 16 mm (Streptococcus pyogenes; microbial growth; ATCC19615; 10 µg/mL, 24 h).
For O=C(N[C@@H](Cc1ccccc1)C(=O)c1nc2ccccc2o1)[C@H](Cc1ccccc1)NC(=O)N1CCOCC1, the pIC50 was less than 4.19 (Leishmania infantum; parasite growth; intracellular, amastigote).
O=C1C(=Cc2ccccc2)Oc2ccccc21 has an inhibition of 80% (Streptococcus mutans; microbial growth; UA159; 50 µM).
O=C(N[C@@H](Cc1ccccc1)C(=O)c1ncc(-c2ccccc2)o1)[C@H](Cc1ccccc1)NC(=O)N1CCOCC1 gave a pIC50 of less than 4.19 (Leishmania infantum; parasite growth; intracellular, amastigote).
CN[C@H](CC(C)C)C(=O)N[C@H]1C(=O)N[C@@H](CC(N)=O)C(=O)N[C@H]2C(=O)N[C@H]3C(=O)N[C@H](C(=O)N[C@H](C(=O)O)c4cc(O)cc(O)c4-c4cc3ccc4O)[C@H](O)c3ccc(c(Cl)c3)Oc3cc2cc(c3O[C@@H]2O[C@H](CO)[C@@H](O)[C@H](O)[C@H]2O[C@H]2C[C@](C)(N)[C@H](O)[C@H](C)O2)Oc2ccc(cc2Cl)[C@H]1O has an MBC of greater than 32 µg/mL (Streptococcus pyogenes; microbial killing).
For COc1cc(OC)c(OC)cc1C=C1Oc2ccccc2C1=O, the inhibition was 30% (Streptococcus mutans; microbial growth; UA159; 50 µM).
CCOC(=O)C1=C(C)N2NC(c3ccccc3O)N(C(Cc3c[nH]c4ccccc34)C(=O)O)C2=NC1c1ccc(Cl)cc1 (centres unmarked) has an inhibition zone of 18 mm (Streptococcus pyogenes; microbial growth; ATCC19615; 10 µg/mL, 24 h).
With C[Si](C)(C)c1cc(C(=O)[C@H](Cc2ccccc2)NC(=O)[C@H](Cc2ccccc2)NC(=O)N2CCOCC2)no1 (mixture of isomers) the pIC50 was less than 4.19 (Leishmania infantum; parasite growth; intracellular, amastigote).
The MBC of O=C(O)CN1C(=O)/C(=C/c2c3ccccc3c(-c3ccc(N(c4ccccc4)c4ccccc4)cc3)c3ccccc23)SC1=S is reported as greater than 1000 µg/mL (Streptococcus pyogenes; microbial killing, broth dilution; ATCC19615).
With O=C(N[C@@H](Cc1ccccc1)C(=O)c1cc(-c2ccccc2)no1)[C@H](Cc1ccccc1)NC(=O)N1CCOCC1 (mixture of isomers) the pIC50 was less than 4.19 (Leishmania infantum; parasite growth; intracellular, amastigote).
O=C1NC(=S)S/C1=C\c1ccc(-c2ccc(N(c3ccccc3)c3ccccc3)cc2)cc1 has an MBC of greater than 1000 µg/mL (Streptococcus mutans; microbial killing, broth dilution; ATCC25175).
The inhibition zone of CC1(c2ccccc2O)Nn2c(nc(-c3ccc(Cl)cc3)c(C#N)c2=O)N1C(Cc1c[nH]c2ccccc12)C(=O)O (centres unmarked) is reported as 32 mm (Streptococcus pyogenes; microbial growth; ATCC19615; 15 µg/mL, 24 h).
Fc1ccc(Nc2c(-c3ccccn3)nc3ccccn23)cc1 gave a pIC50 of 5.09 (Leishmania infantum; parasite growth; intracellular, amastigote).
With CCCCCCC/C=C/C(=O)N1C(=O)/C(=C(/C)O)C(=O)C1Cc1ccc(OC(C)(C)C)cc1 (centres unmarked) the MIC was greater than 200 µg/mL (Stenotrophomonas maltophilia; microbial growth; ATCC13637).
CN(c1ccc(F)cc1)c1c(-c2ccc(F)cn2)nc2ccccn12 has a pEC50 of 5.90 (Leishmania infantum; parasite growth; intracellular, amastigote).
CC(=O)C1=C(C)N2NC(C)(c3ccccc3O)N(C(C)C(=O)O)C2=NC1c1ccc(Cl)cc1 (centres unmarked) has an inhibition zone of 18 mm (Streptococcus pyogenes; microbial growth; ATCC19615; 15 µg/mL, 24 h).
With O=C(N[C@@H](Cc1ccccc1)C(=O)c1cc(-c2ccccc2)on1)[C@H](Cc1ccccc1)NC(=O)N1CCOCC1 (single isomer, unassigned) the pIC50 was less than 4.19 (Leishmania infantum; parasite growth; intracellular, amastigote).
The inhibition zone of CC(=O)C1=C(C)N2NC(C)(c3ccccc3O)N(C(Cc3c[nH]c4ccccc34)C(=O)O)C2=NC1c1ccc(Cl)cc1 (centres unmarked) is reported as 32 mm (Streptococcus pyogenes; microbial growth; ATCC19615; 15 µg/mL, 24 h).
O=C1NC(=S)S/C1=C\c1c2ccccc2c(-c2ccc(N(c3ccccc3)c3ccccc3)cc2)c2ccccc12 gave an MBC of greater than 1000 µg/mL (Streptococcus pyogenes; microbial killing, broth dilution; ATCC19615).
CCOC(=O)C1=C(C)N2NC(C)(c3ccccc3O)N(C(Cc3c[nH]c4ccccc34)C(=O)O)C2=NC1c1ccc(Cl)cc1 (centres unmarked) has an inhibition zone of 31 mm (Streptococcus pyogenes; microbial growth; ATCC19615; 15 µg/mL, 24 h).
c1ccc(-c2nc3n(c2-c2cccnc2)CCC3)nc1 gave a pIC50 of less than 4.19 (Leishmania infantum; parasite growth; intracellular, amastigote).
